SMILES strings stand for the structures. The campaign covered roughly 2,300 compounds. About 25 (1%) were called active. This is one part of a sample in which actives are shown more often than they occur.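 The calls were made as follows: active = mean inhibition over three replicate wells above the hit threshold derived in the earlier primary screen (cut at about 45% in these data); inactive = the rest.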

Results on 90 molecules are retold here after PubChem BioAssay AID2152 (The Scripps Research Institute Molecular Screening Center, 2009).

For the assay, the system named is Hepatitis C virus core protein (core106 dimerization). Description: blockers of core106 self-association – biochemical, TR-FRET, triplicate, confirmation (AID 2152).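 Also: 0% = DMSO wells and 100% = unlabelled core106 competitor control.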 As to conditions: TR-FRET GST-/Flag-core106 dimerization, HTRF; at 5 µM; hits give high values. In a few lines: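 Test system: GST- and Flag-tagged HCV core106 peptides, dimerization via antibody TR-FRET | Medium: HEPES/KF buffer, pH 7.45 | Also added: Eu(K)-anti-GST plus XL665-anti-FLAG antibodies | Times: 4 h incubation, 22.5 °C | Signal: TR-FRET, excitation 340 nm, emission 671 and 617 nm | Evaluation: Percent inhibition from emission ratio | Replication: Triplicate wells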
Regarding `COc1ccccc1NC(=O)c1ccc(SCC(=O)NCc2ccccc2Cl)c([N+](=O)[O-])c1`, the inhibition is -1.75% (inactive).
As to `CCOc1cc(/C=N/NC(N)=O)cc(Br)c1OCC(=O)Nc1cccc2ccccc12`, the inhibition is 2.46% (inactive).
The figure for `Cc1ccc2c(c1C)NC(C(=O)O)C1CC=CC21` (stereo not given) is 17.4% (inactive).
With `O=C(Nc1ccc(Cl)c(Cl)c1)Nc1nnc(-c2ccncc2)s1`, the inhibition is 38.8% (inactive).
As for `Cc1ccc2[nH]c(=O)c(CN(Cc3ccc4c(c3)OCO4)Cc3nnnn3Cc3ccco3)cc2c1`, the figure is -2.73% (inactive); as for `Cc1ccc(C2C(C#N)=C(N)Oc3c2sc2ccccc32)o1` (stereo not given), 14% (inactive).
On to `Cc1ccc(Cn2c(SCC(=O)Nc3cc(C)on3)nc3ccccc3c2=O)cc1`, for which the inhibition was 9.61% (inactive).
Regarding `Cc1cc(C#N)c(C)n1-c1cc(S(=O)(=O)N2CCOCC2)ccc1N1CCCC1`, the inhibition is 2.12% (inactive).
The figure for `COc1cc(OC)c(NC(=O)CN(C)S(=O)(=O)c2ccc(-c3ccc(=O)[nH]n3)s2)cc1Cl` is -0.24% (inactive).
As for `CC(=O)c1ccc(NC(=O)/C(=C\c2ccccc2)NC(=O)/C=C/c2ccccc2)cc1`, the figure is -3.84% (inactive); as for `CNC(=O)COC(=O)c1cc(-c2ccco2)nc2ccccc12`, 12.2% (inactive).
Consider `COc1ccc(C2C(C#N)=C(N)SC(N)=C2C#N)cc1OC`, for which the inhibition is 2.28% (inactive).
As for `CC(C)C(C)(C#N)NC(=O)CSc1nc2scc(-c3ccco3)c2c(=O)n1-c1ccccc1` (stereo not given), the figure is -0.21% (inactive); as for `CC[C@@H](C)CN1C(=O)N[C@@H](c2ccccc2)C(C(C)=O)=C1C`, 5.08% (inactive); as for `Cc1ccc(Cn2c(C(C)Nc3nc(-c4ccc(Cl)c([N+](=O)[O-])c4)cs3)nc3cc(C(F)(F)F)ccc32)cc1` (stereo not given), 5.29% (inactive).
On to `COc1ccccc1N1CCN(C(=O)c2ccc3c(c2)NC(=O)C(CSCc2ccccc2C)N3)CC1` (stereo not given), for which the inhibition was 25.3% (inactive).
As for `Cc1ccc(C)c(NC(=O)CN(C)C(=O)c2cccc(-n3cccc3)c2)c1`, the figure is 4.94% (inactive); as for `CCOC(=O)c1nn(-c2ccccc2C)c2nc(-c3ccc(Cl)cc3)c(C#N)c(=O)n12`, 3.54% (inactive); as for `COc1ccc(CC(=O)OCC(=O)Nc2ncc(Cl)cc2Cl)cc1`, -1.83% (inactive).
As for `O=C1CCCC2=C1C(c1cn(-c3ccccc3)nc1-c1cccs1)c1c([nH]c(=O)[nH]c1=O)N2` (stereo not given), the figure is 0.06% (inactive); as for `O=C(O)C/C(=C\c1cc(Cl)c2c(c1)OCO2)c1nc2ccccc2s1`, 4.02% (inactive); as for `COc1ccc(C(=S)N2CCOCC2)cc1OC(=O)c1cc([N+](=O)[O-])c(C)c([N+](=O)[O-])c1`, 3.86% (inactive).
The figure for `O=C(O)CCC(=O)N1N=C(c2cccs2)CC1c1cn(-c2ccccc2)nc1-c1ccccc1` (stereo not given) is 7.42% (inactive).
With `Cc1ccc(Cc2c(C)nc3nc(SCC(=O)NCCCN4CCCCCC4)nn3c2C)cc1`, the inhibition was 89.8% (active).
The figure for `O=Cc1cn(-c2ccccc2)nc1-c1cc2c(ccc3ccccc32)oc1=O` is -0.21% (inactive); for `O=C(NC(=S)Nc1ccc(-c2ccc(CO)o2)cc1)c1cccs1` it is -8.29% (inactive); for `CCOC(=O)c1ccc(NC(=O)COc2ccc(-n3cnnn3)cc2)cc1` it is 3.21% (inactive).
The figure for `CCN(CC(=O)Nc1ccc(OC)cc1)C(=O)Cc1cccs1` is 6.25% (inactive); for `Cc1ccc(NC(=O)N(Cc2ccc3c(c2)OCO3)Cc2cc3cc4c(cc3[nH]c2=O)OCCO4)cc1` it is 2.67% (inactive); for `O=C(Nc1ccccc1)c1ccc(Nc2c([N+](=O)[O-])cc([N+](=O)[O-])c3ccccc23)cc1` it is 1.02% (inactive).
As for `COc1ccc(-c2cc(C(=O)Nc3sc4c(c3C#N)CCCC4)c3ccccc3n2)cc1OC`, the figure is -1.02% (inactive); as for `CN(CC(=O)Nc1sccc1C#N)C1CCCCC1`, 6.43% (inactive).
As to `Cc1cc(C(=O)CSc2nnc(-c3ccc(OC(F)F)cc3)o2)c(C)n1Cc1cccs1`, the inhibition is -10.5% (inactive).
As for `COC/C=C/C1=CC2=CC(=O)C(C)(OC(=O)c3cnc4ccccc4n3)C(=O)C2=CN1Cc1ccc(OC)cc1` (stereo not given), the figure is 2.72% (inactive); as for `Cc1ccc(N2C(=O)N3[C@H](c4ccc(F)cc4)[C@@H]4C(=O)N(C5CCCCC5)C(=O)[C@@H]4[C@]3(Cc3ccccc3)C2=O)cc1`, -1.83% (inactive); as for `O=C(Nc1ccc(NC(=S)NC(=O)C(c2ccccc2)c2ccccc2)cc1)c1ccccc1`, 5.69% (inactive).
As for `CCCCN(C(=O)c1cc(-c2ccco2)nc2ccccc12)c1c(N)n(CCCC)c(=O)[nH]c1=O`, the figure is -1.63% (inactive).
Take `CCCc1nc2sc3c(SCC(=O)NCc4ccco4)ncnc3c2c2c1CCC2`: the inhibition is 15.9% (inactive).
The figure for `C=CCn1nnc2sc3c(c2c1=O)CCC(C)C3` (stereo not given) is -1.29% (inactive); for `CCc1ccc(-c2csc(NC(=O)C3=NN(c4ccccc4)C(=O)CC3)n2)cc1` it is -3.1% (inactive); for `CCOC(=O)C1=C(c2ccccc2)NC(=S)NC1c1cc([N+](=O)[O-])ccc1OC` (stereo not given) it is -1.99% (inactive).
As for `CCN(CC(=O)Nc1c(F)cccc1F)C(=O)/C=C/c1ccc2ccccc2n1`, the figure is 62.5% (active).
The figure for `COC(=O)c1ccccc1NC(=O)CN1C(=O)C2CCCN2c2ncc(Cl)cc21` (stereo not given) is 4.11% (inactive); for `N#CC(=C1CCCC1)c1nc(-c2ccccc2O)cs1` it is -2% (inactive); for `COc1cccc(-n2c(SCC(=O)Nc3cc(C)on3)nc3c([nH]c4ccccc43)c2=O)c1` it is -2.22% (inactive).
As for `O=[N+]([O-])c1ccc(Oc2cc(NC3CCCCCCC3)c([N+](=O)[O-])cc2[N+](=O)[O-])cc1`, the inhibition was -0.42% (inactive).
As for `N#CC1=C(N)SC(N)=C(C#N)C1c1ccnc2ccccc12`, the figure is 46.8% (active); as for `Cc1ccc(OCC(=O)c2cc(C)c(C)cc2C)c([N+](=O)[O-])n1`, -9.54% (inactive).
As for `Cc1ccc(C)c(N2CCN(C(=O)CSc3ccsc3[N+](=O)[O-])CC2)c1`, the figure is 12.5% (inactive); as for `COc1ccc(CC(=O)Nc2ccc(-c3nnc(-c4ccccc4)o3)cc2)cc1OC`, 56.3% (active); as for `CSc1nc(N(C)CCO)c2sc3nc(-c4ccco4)c4c(c3c2n1)CCC4`, -23.5% (inactive).
The figure for `O=C(Cn1c(=O)c2c(ncn2C2CCCC2)n(Cc2ccccc2)c1=O)N1CCc2ccccc21` is 5.72% (inactive); for `N#Cc1ccc(C23CC4(C2)[C@H](CN(P(=O)(c2ccccc2)c2ccccc2)[C@@H]4c2ccccc2)C3c2ccc(Cl)nc2)cc1` (stereo not given in full) it is 8.04% (inactive); for `Cc1ccc(C)c(S(=O)(=O)N2CCC(c3nc4c(nnn4Cc4ccc5c(c4)OCCO5)c(=O)[nH]3)CC2)c1` it is 7.31% (inactive).
`Cc1cc(-c2csc(NC(=O)c3cc4ccccc4o3)n2)c(C)n1C`: the inhibition is 22.5% (inactive).
As for `O=C(COC(=O)c1cccc(S(=O)(=O)N2CCc3ccccc3C2)c1)NCc1ccco1`, the inhibition was 2.63% (inactive).
The figure for `Cc1cccc(N2CC(C(=O)Nc3nnc(SCC(=O)N4CCOCC4)s3)CC2=O)c1` (stereo not given) is 11.4% (inactive).
As for `O=C1CC(c2ccco2)Cc2nc(N3CCc4ccccc4C3)ncc21` (stereo not given), the figure is 0.9% (inactive); as for `CC1(O)C(=O)C=C2C=C(c3ccc(C#N)cc3)OC=C2C1=O` (stereo not given), 55% (active).
The figure for `COc1cccc(NC(=O)c2cc(-c3ccc(C)o3)nc3ccccc23)c1` is -3.59% (inactive).
In the case of `CCOc1ccc(C2C(C#N)=C(N)SC(N)=C2C#N)cc1OCC`, the inhibition is 31.4% (inactive).
Regarding `Cc1cc(C)c(S(=O)(=O)N2CCOC2CNC(=O)C(=O)NCCc2ccc(S(N)(=O)=O)cc2)c(C)c1` (stereo not given), the inhibition was -0.31% (inactive).
As for `Cc1[nH]c2ccccc2c1CCNC(=O)c1ccc2c(c1[N+](=O)[O-])C(=O)c1ccccc1C2=O`, the figure is -6.67% (inactive).
On to `N#C/C(=N\Nc1ccc(S(=O)(=O)N2CCc3ccccc32)cc1)C(N)=S`, for which the inhibition was -0.77% (inactive).
Consider `O=C(COC(=O)/C=C/c1ccc(Br)o1)Nc1ccc2[nH]c(=O)[nH]c2c1`, for which the inhibition was 24.5% (inactive).
As for `N#Cc1ccsc1NC(=O)COc1ccc(-c2nnco2)cc1`, the figure is 3.2% (inactive); as for `O=C(/C=C/c1ccc(Br)o1)OCc1nc2ccsc2c(=O)[nH]1`, 46% (active).
The figure for `O=C(N/N=C/c1ccc(N2CCCCC2)o1)C(O)(c1ccccc1)c1ccccc1` is -3.6% (inactive); for `CC1CCCCC12NC(=O)N(CC(=O)c1ccc[nH]1)C2=O` (stereo not given) it is -2.48% (inactive); for `O=C(NCc1cccnc1)c1ccc(COc2cccc3ccccc23)o1` it is 4.61% (inactive).
As for `Cc1ccc2nc(/C(C#N)=C\c3ccc(Oc4ccc(C(F)(F)F)cc4[N+](=O)[O-])cc3)[nH]c2c1`, the figure is -6.22% (inactive); as for `CCCCn1c(SCC(=O)Nc2cc(C)on2)nc2ccccc2c1=O`, 54.9% (active); as for `CN(CC(=O)Nc1ccc(F)cc1)C(=O)c1cc(-c2ccco2)nc2ccccc12`, 13.3% (inactive).
Regarding `CC1=C(C#N)C(=O)N(C2CCS(=O)(=O)C2)C(=O)/C1=C\c1ccco1` (stereo not given), the inhibition is 56.2% (active).
The figure for `Cc1ccc(NC(=O)CN2C(=O)N/C(=C/c3ccco3)C2=O)cc1` is -4.53% (inactive); for `COc1ccc(/C=C/C(=O)Nc2cc(C)nn2-c2nc3ccccc3n2Cc2cccc([N+](=O)[O-])c2)cc1` it is -5.15% (inactive).
The figure for `CC1CC1C(=O)Nc1nc(-c2cccs2)c(-c2cccs2)s1` (stereo not given) is 7.18% (inactive); for `CN(C)c1ccc(/C=C/C=C2/SC(=S)N(c3ccccc3)C2=O)cc1` it is -12.6% (inactive).
As for `Cc1cccc(N2CSC3=C(C#N)C(c4ccc(C)o4)CC(=O)N3C2)c1` (stereo not given), the figure is 50.5% (active); as for `CCN1C=C(Cc2cccs2)C2=C(C1)C(c1cccs1)C(C#N)=C(N)O2` (stereo not given), -3.27% (inactive); as for `Cn1c(SCC(=O)Nc2sccc2C#N)nnc1-c1ccccc1`, -0.16% (inactive).
As to `Cc1ccc(-c2csc(N3N=C(c4ccccc4)/C(=C\c4ccc(N(C)C)cc4)C3=O)n2)cc1`, the inhibition was 1.99% (inactive).
The figure for `CC(=O)Nc1ccc(NC(=O)c2ccc(COc3ccccc3)cc2)cc1` is -12.8% (inactive).
The figure for `O=C(COC(=O)C1c2ccccc2Oc2ccccc21)Nc1ccc2c(c1)OCO2` is -1.06% (inactive).
As for `C/C=C\C=C/C(=O)Nc1cccc(C2=NOC3(C2)C[C@@H](C(N)=O)N(C(=O)/C=C/CC)C3)c1` (stereo not given in full), the figure is 5.44% (inactive).
`CC1=CC(=O)c2c(O)ccc(O)c2C1=O`: the inhibition was 35% (inactive).
The figure for `O=C(Nc1ccc(Cl)c([N+](=O)[O-])c1)c1cnccn1` is 6.55% (inactive).
The figure for `COc1cccc(NC(=S)Nc2cc(C)cc(C)n2)c1` is 72.9% (active); for `N#CC1=C(N)SC(N)=C(C#N)C1CCc1ccccc1` it is -1.8% (inactive).
On to `CCOC(=O)c1cccc(NC(=O)C2CCCN(c3nnc(N4CCCC4=O)s3)C2)c1` (stereo not given), for which the inhibition is -7.1% (inactive).

The term inhibition denotes the change of the read-out against control, counted positive when it falls.
